thrombin 1536 – blocks human thrombin protease activity; P00734; alpha-thrombin, Boc-VPR-AMC fluorogenic substrate cleavage; inhibition, % at 5 µM; 220,000 compounds, 0.26% hits;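 active = inhibition at or above 40%; inactive = inhibition below 40%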;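 note: 0% = enzyme with no compound and 100% = wells without enzyme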
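System: Human alpha-thrombin protein | Medium: pH 7.5 Tris (50 mM) with NaCl 150 mM, Tween 20 0.05% | Times: Enzyme reaction carried out at room temperature | Detection: AMC fluorescence, 355/460 nm | Evaluation: Percent inhibition scaled between no-compound controls and no-enzyme blanks | Benchmarks: Enzyme without compound as high, wells lacking enzyme as low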
FXIIa inh – blocks human coagulation factor XIIa protease activity. P00748. purified FXIIa, Boc-QGR-AMC fluorogenic substrate, 2 h. inhibition, % at 5 µM. 220,000 compounds, 0.3% hits; in the data active = inhibition above about 40%;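 note: 0% = enzyme with no compound and 100% = blank without enzyme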
FXIa inh – factor XIa (human) inhibition | P03951 | purified FXIa, Boc-Glu-Ala-Arg-AMC fluorogenic substrate | inhibition, % at 5 µM | 220,000 compounds, 0.14% hits | AID 798;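 active = inhibition of at least 40%; inactive = inhibition below 40%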;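 note: fluorescence of freed AMC excited at 355 nm; 0% = enzyme without compound and 100% = no enzyme blank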
KLK5 inh – inhibitors of human kallikrein 5. Q9Y337. 210,000 compounds, 0.59% hits. inhibition, % at 5 µM. recombinant hK5, fluorogenic AMC substrate cleavage;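 active = inhibition of 40% or more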;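 note: 0% = enzyme controls without compound and 100% = no-enzyme blanks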
Wee1 degr inh – blocks degradation of human Wee1 kinase. 220,000 compounds, 1.2% hits. P30291. AID 1321. HeLa Luc-Wee1K328M stability, luciferase luminescence; 100% = proteasome inhibitor MG132 effect. reporter increase, % at 5 µM;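 active = activation above the mean of all tested compounds plus 3 SD, set per screening run, cut at about 8.8% in these data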;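 note: cells exposed to compound for 20 h before luminescence read; 0% = DMSO alone and 100% = MG132 at 30 µM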
Target sequence (P30291 whole entry K328M): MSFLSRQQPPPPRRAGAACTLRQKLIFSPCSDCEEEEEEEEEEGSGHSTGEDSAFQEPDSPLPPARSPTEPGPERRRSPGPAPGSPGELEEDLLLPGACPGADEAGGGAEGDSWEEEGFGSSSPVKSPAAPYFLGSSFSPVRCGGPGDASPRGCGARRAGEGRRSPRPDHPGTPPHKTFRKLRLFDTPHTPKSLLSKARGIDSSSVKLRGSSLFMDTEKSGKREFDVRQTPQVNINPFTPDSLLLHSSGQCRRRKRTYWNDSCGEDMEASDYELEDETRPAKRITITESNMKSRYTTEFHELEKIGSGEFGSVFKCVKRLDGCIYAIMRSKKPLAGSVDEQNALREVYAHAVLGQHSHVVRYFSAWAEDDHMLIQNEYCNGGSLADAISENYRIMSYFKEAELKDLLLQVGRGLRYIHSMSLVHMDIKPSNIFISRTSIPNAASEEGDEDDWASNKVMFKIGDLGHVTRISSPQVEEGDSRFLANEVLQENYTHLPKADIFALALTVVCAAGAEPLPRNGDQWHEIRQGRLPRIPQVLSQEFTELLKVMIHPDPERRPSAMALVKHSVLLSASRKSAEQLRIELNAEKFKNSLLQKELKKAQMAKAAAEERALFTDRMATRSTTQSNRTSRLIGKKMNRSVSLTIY
Platelet DG rel – modulates dense granule release in human platelets; inhibition, %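 (compounds screened at 7.5 µM in platelet-rich plasma)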; human platelet-rich plasma, SFLLRN dense granule ATP release, luminescence; AID 1663; 300,000 compounds, 0.22% hits;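 active = mean replicate score, as percent of positive control, at or above 50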
* = called active by the depositor; / = no result shown. The list is not random: actives were taken first. Their share in the collection is about 1.8%.

SMILES	thrombin 1536	FXIIa inh	FXIa inh	KLK5 inh	Wee1 degr inh	Platelet DG rel
O=C(NCCSc1c[nH]c2ccccc12)c1ccco1	0	19	1	0	2	7
CC1(C)OC(=CC=Nc2ccc(Cl)cc2)OC1(C)C	2	45*	28	16	-1	3
CN(CCCN1CCCCC1)C(=O)c1cc(COc2ccc(F)cc2F)on1	/	/	/	/	/	6
Cc1ccnc(NC(=O)Nc2ccc(F)cc2)c1	5	10	1	-6	3	-2
C#Cc1ccc([C@H]2C=C(C(=O)N3CCOCC3)O[C@@H](OCC)[C@@H]2CCCO)cc1	1	7	0	3	0	0
O=C(NCCc1ccc(F)cc1)c1cc(=O)c2ccccc2o1	5	6	-2	-13	2	-4
CC(C)OCCCNS(=O)(=O)c1ccc2c(c1)oc(=O)n2C	14	21	16	42*	0	0
Cc1ccc(N(CC(O)Cn2c3ccccc3c3ccccc32)S(C)(=O)=O)cc1 (stereo not drawn)	-1	0	4	-3	4	-4
CCN1C(=O)/C(=C\c2cccn2-c2ccc([N+](=O)[O-])cc2)N(CC)C1=S	-7	8	8	-26	9.5*	4
COc1cc(OC)cc(C(=O)Nc2ccc(-c3nc4ccccc4o3)cc2)c1	2	-2	6	-8	-1	-5
CCC(c1nnnn1Cc1cccs1)N1CCN(C2CCCC2)CC1 (stereo not drawn)	0	12	9	47*	4	5
CCCNC(=O)CN(C1CCCCC1)S(C)(=O)=O	-5	7	-8	-13	0	-63
CC(=O)c1c(C(C)=O)c(C)n(NC(=O)c2ccccc2Cl)c1C	0	8	-3	-15	9.2*	10
COc1cccc2cc(C(=O)N3CCN(C45CC6CC(CC(C6)C4)C5)CC3)c(=O)oc12	19	18	12	65*	-2	8
COc1cc(OC)c(NC(=O)c2cc(S(=O)(=O)N3CCOCC3)cn2C)cc1Cl	/	/	/	/	/	69*
O=C(NCC1(c2ccccc2)CCCC1)c1cccc(Br)c1	-2	5	-6	-5	-3	2
COc1ccc(C2=CSC3=NCCN23)cc1F	14	101*	4	36	1	-4
Clc1ccc(C2CSc3c4ncnc-4ncn32)cc1 (stereo not drawn)	8	35	19	46*	4	3
Cc1cc(=O)oc2ccc(OCC(=O)NCc3ccco3)cc12	-1	19	8	3	-2	-1
CCCn1c(=S)[nH]c2cc(C(=O)N(CCO)Cc3ccccc3)ccc2c1=O	/	/	/	/	/	1
CCOC(=O)c1c(NC(=O)CSc2ncnc3[nH]ncc23)sc2c1CCC(C)C2 (stereo not drawn)	10	6	-5	-3	-1	-4
C=CCN(CC=C)C(=O)Nc1cc(OC)ccc1OC	-9	3	0	-8	5	4
O=Nc1c(-c2c(O)[nH]c3cc(Br)ccc23)[nH]c2ccccc12	/	/	/	/	/	2
Cc1nn(-c2ccccc2)c(Cl)c1/C=N/NC(=O)c1[nH]ncc1Br	/	/	/	/	/	60*
CCOC(=O)CCC(=O)N1CCOCCOCCN(C(=O)CCC(=O)OCC)CCOCCOCC1	-6	6	0	-7	-1	-4
SMILES	thrombin 1536	FXIIa inh	FXIa inh	KLK5 inh	Wee1 degr inh	Platelet DG rel
N/C(=N\OC(=O)c1ccc(Cl)cc1Cl)c1ccccn1	-4	29	31	53*	-5	56*
COC(=O)c1ccccc1NC(=O)Nc1ccc2c(c1)OCO2	-3	8	-25	7	4	74*
COc1ccc(C(=O)NC2=NCCS2)cc1	/	/	/	/	/	3
CCn1c(CSc2nnc(-c3ccc4c(c3)OCO4)o2)nc2cc(S(=O)(=O)N(C)C)ccc21	28	19	18	3	-3	/
c1ccc2oc(-c3csc(NCC4CCCO4)n3)cc2c1 (stereo not drawn)	0	3	-2	-5	-1	-4
C=CCOc1ccc(/C(O)=C2\C(=O)C(=O)N(CCCOC)C2c2ccncc2)cc1 (stereo not drawn)	41*	22	13	31	2	13
CCCc1ccc(C(=O)NC(=O)c2ccccc2O)cc1	-8	4	1	-8	3	-4
Cc1ccc(NC2=NCC(=O)N2C2CCCC2)c(C)c1	22	26	12	112*	1	-9
Cc1ccc(NC(=S)NCCc2ccccc2)nc1	-1	13	54*	10	-3	2
CN1CCN(C(=O)c2ccc(C(C)(C)C)cc2)CC1	2	14	-1	-8	-1	1
O=C(CSc1nc(-c2ccccc2)nn1C(=O)c1ccccc1)Nc1cccc([N+](=O)[O-])c1	57*	11	-2	16	-1	2
CCN(CC)S(=O)(=O)c1ccc(Cl)c(C(=O)Oc2cccc(-c3cnc4ccccc4n3)c2)c1	8	13	3	56*	-1	1
O=C(Nc1cccc(F)c1)C1CCN(C(=O)c2ccccc2Cl)CC1	4	9	1	46*	-1	5
O=C(NC1CCCCC1)C(c1ccc(F)cc1)N(Cc1ccco1)C(=O)CN1C(=O)c2ccccc2S1(=O)=O (stereo not drawn)	10	-1	-3	-3	9.9*	-7
N/C(=N\OC(=O)c1cc(Br)ccc1Cl)c1ccccn1	-2	9	-2	-2	3	-5
COc1ccccc1N1CCN(C/C(O)=C(\C#N)c2nc(-c3ccccc3)cs2)CC1	10	43*	23	-14	-1	-1
COc1ccc(C2C(C(=O)O)c3ccccc3C(=O)N2C)cc1Br (stereo not drawn)	1	58*	34	3	1	/
O=C(/C=C/c1ccoc1)c1ccccc1O	-8	-4	-1	-17	0	0
Cn1c(CNC(=O)Nc2ccccc2Cl)nnc1SCc1ccccc1	25	17	18	43*	-3	/
COC(=O)CCC(=O)c1oc2ccc(OC)cc2c1N	-4	10	0	-2	0	1
Cc1cc(C)n(-c2ccc(NC(=O)C3CCCCN3C(=O)c3sccc3C)cc2)n1 (stereo not drawn)	/	/	/	/	/	-4
COc1ccc(C(=O)Nc2ccccc2C(=O)O)cc1Cl	24	28	12	47*	-2	5
CC(Sc1nnc(COc2ccc(Cl)cc2)n1Cc1ccccc1)C(=O)O (stereo not drawn)	-3	6	-3	1	-3	8
COC(=O)c1[nH]c2cc(OC)ccc2c1NC(=O)CCN1CCCCC1	14	28	45*	31	1	-9
COc1ccc(Cn2c(CCC(=O)NCCC(C)C)nc3ncccc3c2=O)cc1	/	/	/	/	/	5
CC(C)N1CCN(Cc2cccn2-c2cccnc2)CC1CCO (stereo not drawn)	-1	16	-3	0	9.6*	7
CNCc1cc2ccc(C)cc2[nH]c1=O	9	0	6	45*	-1	-2
O=c1oc2cc(Cl)ccc2n1CSc1nc2ccccc2s1	4	10	3	-19	-1	0
